From ChEMBL document CHEMBL3526073, “Hydralazine as a selective probe inactivator of aldehyde oxidase in human hepatocytes: estimation of the contribution of aldehyde oxidase to metabolic clearance” (Drug Metab Dispos, 2012)

Columns and labels:
Aldehyde oxidase [1] = biological target: T1, Aldehyde oxidase (Homo sapiens, UniProt Q06278); conditions: hepatocytes, 2 h, 10 µM
T1 sequence (Q06278 whole entry): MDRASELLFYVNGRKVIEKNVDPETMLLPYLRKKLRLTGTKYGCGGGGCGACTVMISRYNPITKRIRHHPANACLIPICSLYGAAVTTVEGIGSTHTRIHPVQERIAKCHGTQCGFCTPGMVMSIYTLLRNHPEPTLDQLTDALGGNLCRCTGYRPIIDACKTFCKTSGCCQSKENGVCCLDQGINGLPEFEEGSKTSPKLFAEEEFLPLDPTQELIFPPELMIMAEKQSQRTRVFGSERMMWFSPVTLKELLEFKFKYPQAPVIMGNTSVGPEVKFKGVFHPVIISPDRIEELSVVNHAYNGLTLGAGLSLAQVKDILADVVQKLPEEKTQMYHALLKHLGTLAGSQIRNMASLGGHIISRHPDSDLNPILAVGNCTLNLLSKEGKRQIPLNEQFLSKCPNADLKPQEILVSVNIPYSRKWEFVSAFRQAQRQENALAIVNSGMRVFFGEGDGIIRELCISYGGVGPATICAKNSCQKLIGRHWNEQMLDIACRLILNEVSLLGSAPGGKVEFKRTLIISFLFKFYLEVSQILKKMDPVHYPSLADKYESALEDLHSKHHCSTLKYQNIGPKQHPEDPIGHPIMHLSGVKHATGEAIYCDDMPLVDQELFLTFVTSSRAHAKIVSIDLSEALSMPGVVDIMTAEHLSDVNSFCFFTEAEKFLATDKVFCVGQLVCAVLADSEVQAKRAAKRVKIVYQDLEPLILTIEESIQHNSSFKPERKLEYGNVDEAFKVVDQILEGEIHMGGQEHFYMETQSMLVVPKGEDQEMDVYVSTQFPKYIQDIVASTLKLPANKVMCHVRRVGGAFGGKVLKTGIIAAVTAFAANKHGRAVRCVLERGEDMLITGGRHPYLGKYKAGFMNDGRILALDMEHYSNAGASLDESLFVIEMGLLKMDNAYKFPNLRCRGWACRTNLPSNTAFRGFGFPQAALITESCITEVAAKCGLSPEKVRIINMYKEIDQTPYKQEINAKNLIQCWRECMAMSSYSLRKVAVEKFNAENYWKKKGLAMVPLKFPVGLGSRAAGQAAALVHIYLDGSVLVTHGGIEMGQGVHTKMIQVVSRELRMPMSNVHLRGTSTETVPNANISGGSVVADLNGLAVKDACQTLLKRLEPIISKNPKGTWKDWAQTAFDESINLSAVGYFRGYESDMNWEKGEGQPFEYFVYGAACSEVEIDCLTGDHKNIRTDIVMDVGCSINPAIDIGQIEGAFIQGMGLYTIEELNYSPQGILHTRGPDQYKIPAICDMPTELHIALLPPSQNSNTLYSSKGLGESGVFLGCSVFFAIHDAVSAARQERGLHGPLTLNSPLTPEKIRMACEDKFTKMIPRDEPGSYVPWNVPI

Aldehyde oxidase [2] = biological target: T1, Aldehyde oxidase; conditions: hepatocytes, 2 h, 10 µM; remark: listed apart in the source
[3] = Drug level in cryopreserved human hepatocytes assessed as CYP450-mediated metabolite formation treated with 20 uM of zaleplon after 30 mins by LC-MS/MS analysis; format: ADME, cell-based, Hepatocyte; conditions: 0.5 h
Procedure, shortened: (§1)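 Pooled cryopreserved human hepatocytes (five-donor pool, viability >80%) in Williams E medium, preincubated 30 min at 37°C under O2/CO2 (95/5). Zaleplon 20 μM final, with hydralazine 0–200 μM or 1-aminobenzotriazole 0–1.5 mM co-added, incubated 30 min. Reaction stopped with cold acetonitrile containing internal standard. Oxozaleplon (AO product) and desethylzaleplon (CYP product) measured by LC-MS/MS and expressed as percent of control.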

CYP3A [4] = biological target: T2, CYP3A (Homo sapiens, UniProt P08684+P20815+P24462+Q9HB55); experiment: Inhibition of CYP3A in human liver microsomes assessed as residual activity using midazolam as substrate at 50 uM relative to control; conditions: probe midazolam
CYP3A [5] = biological target: T2, CYP3A; experiment: in vitro; conditions: liver microsomes, probe midazolam
CYP2C8 [6] = biological target: T3, CYP2C8 (Homo sapiens, UniProt P10632); experiment: in vitro; conditions: liver microsomes, probe paclitaxel
T3 sequence (P10632 whole entry): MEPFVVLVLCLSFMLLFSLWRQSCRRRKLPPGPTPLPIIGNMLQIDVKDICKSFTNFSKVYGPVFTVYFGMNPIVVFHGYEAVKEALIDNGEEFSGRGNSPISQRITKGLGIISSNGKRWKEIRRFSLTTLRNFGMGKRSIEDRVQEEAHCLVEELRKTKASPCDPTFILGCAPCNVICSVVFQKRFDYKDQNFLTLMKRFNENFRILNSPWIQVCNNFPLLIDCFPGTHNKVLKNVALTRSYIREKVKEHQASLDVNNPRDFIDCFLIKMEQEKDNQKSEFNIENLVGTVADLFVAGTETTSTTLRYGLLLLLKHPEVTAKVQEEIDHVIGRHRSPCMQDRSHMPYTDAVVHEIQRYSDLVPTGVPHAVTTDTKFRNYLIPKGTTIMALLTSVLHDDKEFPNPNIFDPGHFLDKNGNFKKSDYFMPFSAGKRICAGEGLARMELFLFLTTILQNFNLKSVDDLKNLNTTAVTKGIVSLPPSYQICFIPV

CYP1A2 [7] = biological target: T4, CYP1A2 (Homo sapiens, UniProt P05177); experiment: Inhibition of CYP1A2 in human liver microsomes assessed as residual activity using phenacetin as substrate at 50 uM relative to control; conditions: probe phenacetin
T4 sequence (P05177 whole entry): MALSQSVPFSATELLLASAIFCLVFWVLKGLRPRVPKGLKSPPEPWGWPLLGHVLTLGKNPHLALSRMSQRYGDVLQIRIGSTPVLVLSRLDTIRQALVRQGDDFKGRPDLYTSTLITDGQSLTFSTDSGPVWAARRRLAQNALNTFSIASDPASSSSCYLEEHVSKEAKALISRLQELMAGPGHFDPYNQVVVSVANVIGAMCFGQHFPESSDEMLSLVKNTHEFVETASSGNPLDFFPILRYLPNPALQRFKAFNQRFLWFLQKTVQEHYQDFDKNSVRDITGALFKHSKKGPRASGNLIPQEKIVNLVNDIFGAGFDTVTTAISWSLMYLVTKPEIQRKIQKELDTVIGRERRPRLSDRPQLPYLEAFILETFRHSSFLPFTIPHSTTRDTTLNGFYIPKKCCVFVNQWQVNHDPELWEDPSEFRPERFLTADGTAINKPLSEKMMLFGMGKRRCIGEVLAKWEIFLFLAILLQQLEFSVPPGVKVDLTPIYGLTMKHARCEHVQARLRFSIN

CYP2C19 [8] = biological target: T5, CYP2C19 (Homo sapiens, UniProt P33261); experiment: in vitro; conditions: liver microsomes, probe S-mephenytoin
T5 sequence (P33261 whole entry): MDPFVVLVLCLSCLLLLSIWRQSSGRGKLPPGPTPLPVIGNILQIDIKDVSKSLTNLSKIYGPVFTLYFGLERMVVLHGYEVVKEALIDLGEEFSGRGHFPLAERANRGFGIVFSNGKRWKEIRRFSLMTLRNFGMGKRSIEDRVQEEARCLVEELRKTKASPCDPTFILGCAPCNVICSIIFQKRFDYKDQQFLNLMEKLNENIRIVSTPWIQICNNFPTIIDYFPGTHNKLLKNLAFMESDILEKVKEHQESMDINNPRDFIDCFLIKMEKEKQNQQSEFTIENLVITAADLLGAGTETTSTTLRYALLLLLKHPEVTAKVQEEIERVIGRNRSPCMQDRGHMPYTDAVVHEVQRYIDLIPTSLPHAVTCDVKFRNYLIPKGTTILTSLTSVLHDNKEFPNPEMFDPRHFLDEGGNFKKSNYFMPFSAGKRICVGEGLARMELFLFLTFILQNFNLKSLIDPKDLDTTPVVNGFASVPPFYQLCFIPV

CYP2D6 [9] = biological target: T6, CYP2D6 (Homo sapiens, UniProt P10635); experiment: Inhibition of CYP2D6 in human liver microsomes assessed as residual activity using dextromethorphan as substrate at 50 uM relative to control; conditions: probe dextromethorphan
T6 sequence (P10635 whole entry): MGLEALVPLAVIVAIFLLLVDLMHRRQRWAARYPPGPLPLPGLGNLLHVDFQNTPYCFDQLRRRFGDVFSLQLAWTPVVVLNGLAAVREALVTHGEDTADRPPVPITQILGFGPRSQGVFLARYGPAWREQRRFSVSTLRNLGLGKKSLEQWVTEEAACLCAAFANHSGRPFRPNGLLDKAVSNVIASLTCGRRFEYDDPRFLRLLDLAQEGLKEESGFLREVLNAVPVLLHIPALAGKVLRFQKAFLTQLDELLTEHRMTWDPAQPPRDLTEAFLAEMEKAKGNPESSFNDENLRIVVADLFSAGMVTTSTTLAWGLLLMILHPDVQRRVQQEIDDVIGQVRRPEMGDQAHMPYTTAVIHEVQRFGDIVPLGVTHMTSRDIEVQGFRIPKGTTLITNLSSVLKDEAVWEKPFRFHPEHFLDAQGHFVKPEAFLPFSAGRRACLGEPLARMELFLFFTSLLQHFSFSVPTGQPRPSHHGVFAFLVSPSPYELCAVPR

CYP2D6 [10] = biological target: T6, CYP2D6; experiment: in vitro; conditions: liver microsomes, probe dextromethorphan
CYP1A2 [11] = biological target: T4, CYP1A2; experiment: in vitro; conditions: liver microsomes, probe phenacetin
CYP2C8 [12] = biological target: T3, CYP2C8; experiment: Inhibition of CYP2C8 in human liver microsomes assessed as residual activity using paclitaxel as substrate at 50 uM relative to control; conditions: probe paclitaxel
CYP2C19 [13] = biological target: T5, CYP2C19; experiment: Inhibition of CYP2C19 in human liver microsomes assessed as residual activity using S-mephenytoin as substrate at 50 uM relative to control; conditions: probe S-mephenytoin
CYP2C9 [14] = biological target: T7, CYP2C9 (Homo sapiens, UniProt P11712); experiment: Inhibition of CYP2C9 in human liver microsomes assessed as residual activity using diclofenac as substrate at 50 uM relative to control; conditions: probe diclofenac
T7 sequence (P11712 whole entry): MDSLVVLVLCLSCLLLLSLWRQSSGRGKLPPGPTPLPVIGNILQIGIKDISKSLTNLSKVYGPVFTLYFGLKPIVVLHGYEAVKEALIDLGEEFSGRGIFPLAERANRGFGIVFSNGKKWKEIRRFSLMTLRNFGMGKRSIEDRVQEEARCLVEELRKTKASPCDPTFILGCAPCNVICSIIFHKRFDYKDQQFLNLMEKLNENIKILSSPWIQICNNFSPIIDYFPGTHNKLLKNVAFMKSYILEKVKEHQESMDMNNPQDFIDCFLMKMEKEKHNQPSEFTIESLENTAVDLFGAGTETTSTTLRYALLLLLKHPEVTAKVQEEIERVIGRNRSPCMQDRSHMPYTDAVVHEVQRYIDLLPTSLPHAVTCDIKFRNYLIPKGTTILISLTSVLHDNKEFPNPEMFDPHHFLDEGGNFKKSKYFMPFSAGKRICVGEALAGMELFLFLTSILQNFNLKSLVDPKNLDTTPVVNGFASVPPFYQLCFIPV

CYP2C9 [15] = biological target: T7, CYP2C9; experiment: in vitro; conditions: liver microsomes, probe diclofenac
Aldehyde oxidase [16] = biological target: T1, Aldehyde oxidase; experiment: Drug metabolism in cryopreserved human hepatocytes assessed as aldehyde oxidase-mediated formation of oxozaleplon at 50 uM after 30 mins by LC-MS/MS analysis; format: ADME, cell-based, Hepatocyte; conditions: 0.5 h
[17] = Drug metabolism in cryopreserved human hepatocytes assessed as CYP450-mediated formation of desethylzaleplon at 50 uM after 30 mins by LC-MS/MS analysis; format: ADME, cell-based, Hepatocyte; conditions: 0.5 h
[18] = Drug metabolism in cryopreserved human hepatocytes assessed as CYP450-mediated formation of desethylzaleplon at 20 uM after 30 mins by LC-MS/MS analysis in presence of 25 uM of hydralazine; format: ADME, cell-based, Hepatocyte; conditions: 0.5 h
Procedure, shortened: as §1

[19] = Drug metabolism in cryopreserved human hepatocytes assessed as CYP450-mediated formation of desethylzaleplon at 20 uM after 30 mins by LC-MS/MS analysis; format: ADME, cell-based, Hepatocyte; conditions: 0.5 h
Procedure, shortened: as §1

Aldehyde oxidase [20] = biological target: T1, Aldehyde oxidase; experiment: Inhibition of aldehyde oxidase in human liver cytosol assessed as production of oxozoniporide
Aldehyde oxidase [21] = biological target: T1, Aldehyde oxidase; experiment: Drug metabolism in cryopreserved human hepatocytes assessed as aldehyde oxidase-mediated formation of oxozaleplon at 20 uM after 30 mins by LC-MS/MS analysis in presence of 1.5 mM of 1-aminobenzotriazole; format: ADME, cell-based, Hepatocyte; conditions: 0.5 h
Procedure, shortened: as §1

[22] = Drug metabolism in cryopreserved human hepatocytes assessed as CYP450-mediated formation of desethylzaleplon at 20 uM after 30 mins by LC-MS/MS analysis in presence of 50 uM hydralazine; format: ADME, cell-based, Hepatocyte; conditions: 0.5 h
Procedure, shortened: as §1

Aldehyde oxidase [23] = biological target: T1, Aldehyde oxidase; experiment: Drug metabolism in cryopreserved human hepatocytes assessed as aldehyde oxidase-mediated formation of oxozaleplon at 20 uM after 30 mins by LC-MS/MS analysis; format: ADME, cell-based, Hepatocyte; conditions: 0.5 h
Procedure, shortened: as §1

## N=C(N)NC(=O)c1cnn(-c2cccc3ncccc23)c1C1CC1 [ZONIPORIDE]
Aldehyde oxidase [1]
  Fm: 0.64
Aldehyde oxidase [2]
  Fm: 0.55

## COc1ccc2c(c1)[C@]13CCCC[C@@H]1[C@H](C2)N(C)CC3 [DEXTROMETHORPHAN]
Aldehyde oxidase [2]
  Fm: 0.39

## CC(=O)Nc1cccc(-c2ccnc3c(C#N)cnn23)c1
[3]
  Drug metabolism: metabolite_detected

## CCNC(=O)OC1CCN(c2nncc3cc(OC)c(OC)cc23)CC1 [CARBAZERAN]
Aldehyde oxidase [1]
  Fm: 0.49
Aldehyde oxidase [2]
  Fm: 0.55

## Cc1ncc2n1-c1ccc(Cl)cc1C(c1ccccc1F)=NC2 [MIDAZOLAM]
Aldehyde oxidase [1]
  Fm: 0.08
Aldehyde oxidase [2]
  Fm: 0.05

## NNc1nncc2ccccc12 [HYDRALAZINE]
CYP3A [4]
  activity at 50 µM: 76%
CYP3A [5]
  activity at 25 µM: 98%
CYP2C8 [6]
  activity at 25 µM: 108%
CYP1A2 [7]
  activity at 50 µM: 89%
CYP2C19 [8]
  activity at 25 µM: 103%
CYP2D6 [9]
  activity at 50 µM: 77%
CYP2D6 [10]
  activity at 25 µM: 92%
CYP1A2 [11]
  activity at 25 µM: 100%
CYP2C8 [12]
  activity at 50 µM: 95%
CYP2C19 [13]
  activity at 50 µM: 90%
CYP2C9 [14]
  activity at 50 µM: 95%
CYP2C9 [15]
  activity at 25 µM: 105%

## CCN(C(C)=O)c1cccc(-c2cc(=O)[nH]c3c(C#N)cnn23)c1
Aldehyde oxidase [16]
  Drug metabolism: metabolite_not_detected
[17]
  Drug metabolism: metabolite_not_detected

## CN(C)CCNC(=O)c1cccc2cc3ccccc3nc12
Aldehyde oxidase [1]
  Fm: 0.53
Aldehyde oxidase [2]
  Fm: 0.76

## Nc1nc(OCc2ccccc2)c2[nH]cnc2n1 [6-O-BENZYLGUANINE]
Aldehyde oxidase [2]
  Fm: 0.83

## CC[C@H]1OC(=O)[C@H](C)C(=O)[C@H](C)[C@@H](O[C@@H]2O[C@H](C)C[C@H](N(C)C)[C@H]2O)[C@](C)(OC)C[C@@H](C)C(=O)[C@H](C)[C@H]2N(C3CN([C@H](C)c4ccnc5ncccc45)C3)C(=O)O[C@]12C
Aldehyde oxidase [2]
  Fm: 0.61

## CCN(C(C)=O)c1cccc(-c2ccnc3c(C#N)cnn23)c1 [ZALEPLON]
[18]
  Drug metabolism: metabolite_detected
[19]
  Drug metabolism: metabolite_detected
Aldehyde oxidase [20]
  Ki: 83 µM
Aldehyde oxidase [20]; human, liver cytosol
  kinact: 0.00105 s⁻¹
Aldehyde oxidase [1]
  Fm: 0.7
Aldehyde oxidase [21]
  Drug metabolism: metabolite_detected
Aldehyde oxidase [2]
  Fm: 0.56
[22]
  Drug metabolism: metabolite_not_detected
Aldehyde oxidase [23]
  Drug metabolism: metabolite_detected
